ChEMBL document CHEMBL4364323, “Synthesis and biological evaluation of moxifloxacin-acetyl-1,2,3-1H-triazole-methylene-isatin hybrids as potential anti-tubercular agents against both drug-susceptible and drug-resistant Mycobacterium tuberculosis strains” (Eur J Med Chem, 2019)
≈ marks a conversion by molar mass, not a printed value.

Experiments:
Type in all cases: functional
Details in all cases: 168 h
[1] = system: Mycobacterium tuberculosis; assay: Antimycobacterial activity against rifampicin-resistant Mycobacterium tuberculosis incubated for 7 days by rapid direct susceptibility test
Summary of the method: (§1)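 Two-fold compound dilutions were mixed with MTB suspension containing 4×10 -3 mg cells per well and incubated at 37 °C in a wet box. MIC was read from the quantity and state of cells in each well under a continuous visual high-magnification system and was re-determined 7 days later.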

[2] = system: Mycobacterium tuberculosis; assay: Antimycobacterial activity against multidrug (isoniazid and rifampicin) resistant Mycobacterium tuberculosis 1 incubated for 7 days by rapid direct susceptibility test; summary of the method: as §1
[3] = system: Mycobacterium tuberculosis; assay: Antimycobacterial activity against multidrug (isoniazid and rifampicin) resistant Mycobacterium tuberculosis 2 incubated for 7 days by rapid direct susceptibility test; summary of the method: as §1

Compound	MIC [1]	MIC [2]	MIC [3]
CO/N=C1/C(=O)N(Cc2cn(CC(=O)N3CCC[C@@H]4CN(c5c(F)cc6c(=O)c(C(=O)O)cn(C7CC7)c6c5OC)C[C@@H]43)nn2)c2ccccc21	1 µg/mL (≈ 1.43 µM)	0.5 µg/mL (≈ 0.716 µM)	1 µg/mL (≈ 1.43 µM)
COc1c(N2C[C@H]3CCCN(C(=O)Cn4cc(CN5C(=O)/C(=N/NC(N)=S)c6ccccc65)nn4)[C@H]3C2)c(F)cc2c(=O)c(C(=O)O)cn(C3CC3)c12	0.25 µg/mL (≈ 0.337 µM)	0.25 µg/mL (≈ 0.337 µM)	0.5 µg/mL (≈ 0.673 µM)
COc1c(N2C[C@H]3CCCN(C(=O)Cn4cc(CN5C(=O)/C(=N/NC(N)=S)c6cc(F)ccc65)nn4)[C@H]3C2)c(F)cc2c(=O)c(C(=O)O)cn(C3CC3)c12	1 µg/mL (≈ 1.31 µM)	1 µg/mL (≈ 1.31 µM)	2 µg/mL (≈ 2.63 µM)
COc1c(N2C[C@H]3CCCN(C(=O)Cn4cc(CN5C(=O)C(=O)c6ccccc65)nn4)[C@H]3C2)c(F)cc2c(=O)c(C(=O)O)cn(C3CC3)c12	0.5 µg/mL (≈ 0.747 µM)	0.5 µg/mL (≈ 0.747 µM)	0.25 µg/mL (≈ 0.373 µM)
COc1c(N2CCNC(C)C2)c(F)cc2c(=O)c(C(=O)O)cn(C3CC3)c12 (centres undefined) [GATIFLOXACIN]	1 µg/mL (≈ 2.66 µM)	0.25 µg/mL (≈ 0.666 µM)	0.5 µg/mL (≈ 1.33 µM)
NNC(=O)c1ccncc1 [ISONIAZID]	0.5 µg/mL (≈ 3.65 µM)	64 µg/mL (≈ 467 µM)	> 128 µg/mL
COc1c(N2C[C@@H]3CCCN[C@@H]3C2)c(F)cc2c(=O)c(C(=O)O)cn(C3CC3)c12 [MOXIFLOXACIN]	0.5 µg/mL (≈ 1.25 µM)	0.25 µg/mL (≈ 0.623 µM)	0.25 µg/mL (≈ 0.623 µM)
CO[C@H]1/C=C/O[C@@]2(C)Oc3c(C)c(O)c4c(O)c(c(/C=N/N5CCN(C)CC5)c(O)c4c3C2=O)NC(=O)/C(C)=C\C=C\[C@H](C)[C@H](O)[C@@H](C)[C@@H](O)[C@@H](C)[C@H](OC(C)=O)[C@@H]1C [RIFAMPIN]	> 128 µg/mL	> 128 µg/mL	> 128 µg/mL
